Several values for one entry are separate records, joined by “and”; a condition that tells them apart may be missing. Equal values may be shown once. Values belong to the molecule of their own block, whether it stands above or below them.
Experiments:
WT AKR1D1 [1] = target: T1, WT AKR1D1 (Homo sapiens, UniProt P51857); test: Multiple turnover reactions, stopped-flow transient kinetics; type: biochemical; conditions: 10 mM potassium phosphate buffer, pH 7, 37 °C
Summary of the method: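 Multiple-turnover reactions in stopped-flow. […] Both solutions in 10 mM KPi pH 7.0 with 4% acetonitrile at 37 °C. […] At least three traces averaged, fit to a linear or burst-plus-linear equation giving pseudo-first-order kburst and […] kss.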

P133R AKR1D1 [2] = target: T2, P133R AKR1D1 (Homo sapiens, UniProt P51857, P133R); test: Multiple turnover reactions, stopped-flow transient kinetics; type: biochemical; conditions: 10 mM potassium phosphate buffer, pH 7, 37 °C
WT AKR1D1 [3] = target: T1, WT AKR1D1; test: Steroid binding, quenching of energy transfer band of E·NADPH complex
P133R AKR1D1 [4] = target: T2, P133R AKR1D1; test: as above
WT AKR1D1 [5] = target: T1, WT AKR1D1; test: Cofactor binding, quenching of intrinsic protein fluorescence; conditions: pH 7.0, 37 °C
P133R AKR1D1 [6] = target: T2, P133R AKR1D1; test: as above; conditions: pH 7.0, 37 °C
WT AKR1D1 [7] = target: T1, WT AKR1D1; test: Ligand chase experiment of cofactor; type: binding; conditions: pH 7.0, 37 °C
P133R AKR1D1 [8] = target: T2, P133R AKR1D1; test: Ligand chase experiment of cofactor; type: binding
WT AKR1D1 [9] = target: T1, WT AKR1D1; test: Steady-state kinetic analysis of steroid reduction; type: biochemical; conditions: for kcat: pH 7.0, 37 °C, 7.2 μM NADPH; for Ki: Ki (substrate inhibition; dissociation constant for substrate from the E-NADP+ complex)
P133R AKR1D1 [10] = target: T2, P133R AKR1D1; test: Steady-state kinetic analysis of steroid reduction; conditions: for kcat: P133R
[11] = substrate: CC(C)CCC[C@@H](C)[C@H]1CC[C@H]2[C@@H]3[C@H](O)CC4=CC(=O)CC[C@]4(C)[C@H]3CC[C@]12C; test: purified protein, by the assay type; conditions: other: P133R, pH 7.0, 37.0 °C

T1 sequence (P51857 whole entry): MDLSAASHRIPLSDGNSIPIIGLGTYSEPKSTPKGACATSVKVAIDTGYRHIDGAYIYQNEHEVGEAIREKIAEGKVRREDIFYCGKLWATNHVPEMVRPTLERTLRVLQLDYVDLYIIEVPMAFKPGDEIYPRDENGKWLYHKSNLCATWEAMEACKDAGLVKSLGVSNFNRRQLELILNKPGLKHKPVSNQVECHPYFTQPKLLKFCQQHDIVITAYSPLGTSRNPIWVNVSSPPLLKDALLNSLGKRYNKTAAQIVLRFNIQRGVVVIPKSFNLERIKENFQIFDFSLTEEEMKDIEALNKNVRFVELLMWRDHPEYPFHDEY

kss (WT AKR1D1 [1]): 0.048 ± 0.001 s⁻¹
kss (P133R AKR1D1 [2]): 0.040 ± 0.001 s⁻¹
reduction in Kd versus 7α-hydroxycholest-4-en-3-one (WT AKR1D1 [3]; WT): 4 fold
Molecule: C[C@]12CCC(=O)C=C1CC[C@@H]1[C@@H]2C(=O)C[C@@]2(C)[C@H]1CC[C@]2(O)C(=O)CO [cortisone]

Kd (WT AKR1D1 [3]): 3.7 ± 0.2 µM
Kd (P133R AKR1D1 [4]): 14.2 ± 1.3 µM
Molecule: CC(C)(C)NC(=O)[C@H]1CC[C@H]2[C@@H]3CC[C@H]4NC(=O)C=C[C@]4(C)[C@H]3CC[C@]12C [finasteride]

Kd (WT AKR1D1 [5]; 10 mM KPi): 0.0043 ± 0.0006 µM
Kd (WT AKR1D1 [5]; 100 mM KPi): 0.237 ± 0.005 µM
Kd (P133R AKR1D1 [6]; 10 mM KPi): 0.08 ± 0.006 µM
Kd (P133R AKR1D1 [6]; 100 mM KPi): 27.1 ± 1.3 µM
koff (rate of NADP+ release) (WT AKR1D1 [7]; 10 mM KPi): 0.164 ± 0.007 s⁻¹
koff (rate of NADP+ release) (WT AKR1D1 [7]; 100 mM KPi): 0.28 s⁻¹ and 0.276 ± 0.008 s⁻¹
koff (rate of NADP+ release) (P133R AKR1D1 [8]; 10 mM KPi): 8.9 ± 0.2 s⁻¹
koff (rate of NADP+ release) (P133R AKR1D1 [8]; 100 mM KPi, too fast for instrument (dead time ~1.8 ms)): >50 s⁻¹
Molecule: NC(=O)c1ccc[n+]([C@@H]2O[C@H](COP(=O)([O-])OP(=O)(O)OC[C@H]3O[C@@H](n4cnc5c(N)ncnc54)[C@H](OP(=O)(O)O)[C@@H]3O)[C@@H](O)[C@H]2O)c1 [NADP^+]

Kd (WT AKR1D1 [5]; 10 mM KPi): 24.8 ± 1.7 µM
Kd (WT AKR1D1 [5]; 100 mM KPi): 34.8 ± 3.5 µM
Kd (P133R AKR1D1 [6]; 10 mM KPi): 28.4 ± 1.9 µM
Kd (P133R AKR1D1 [6]; 100 mM KPi): 34.5 ± 3.8 µM
Molecule: NC(=O)C1=CN([C@@H]2O[C@H](COP(=O)(O)OP(=O)(O)OC[C@H]3O[C@@H](n4cnc5c(N)ncnc54)[C@H](O)[C@@H]3O)[C@@H](O)[C@H]2O)C=CC1 [NADH]

Molecule: CC(C)CCC[C@@H](C)[C@H]1CC[C@H]2[C@@H]3[C@H](O)CC4=CC(=O)CC[C@]4(C)[C@H]3CC[C@]12C [7α-hydroxycholest-4-en-3-one]
kcat (WT AKR1D1 [9]; 10 mM KPi): 0.017 ± 0.001 s⁻¹
kcat (WT AKR1D1 [9]; 100 mM KPi): 0.020 ± 0.002 s⁻¹
Ki (WT AKR1D1 [9]; 10 mM KPi): 55 ± 14 µM
Ki (WT AKR1D1 [9]; 100 mM KPi): 46 ± 18 µM
kss (WT AKR1D1 [1]): 0.010 ± 0.002 s⁻¹
kss (P133R AKR1D1 [2]): 0.004 ± 0.001 s⁻¹
Kd (WT AKR1D1 [3]): 2.2 ± 0.3 µM
Kd (P133R AKR1D1 [4]): 13.6 ± 1.9 µM
Ki (P133R AKR1D1 [10]): 51 ± 27 µM
kcat WT/P133R (P133R AKR1D1 [10]; 10 mM KPi): 10
kcat WT/P133R (P133R AKR1D1 [10]; 100 mM KPi): 6.7
kcat/Km WT/P133R (fold decrease in catalytic efficiency) (P133R AKR1D1 [10]; 100 mM KPi): 13 and 13.3
kcat (P133R AKR1D1 [10]; 10 mM KPi): 0.0017 ± 0.0001 s⁻¹
kcat (P133R AKR1D1 [10]; 100 mM KPi, apparent value, enzyme not saturated with NADPH): 0.0030 ± 0.0005 s⁻¹

B1: P133R AKR1D1 (Homo sapiens; P133R) (protein)
chain: MDLSAASHRIPLSDGNSIPIIGLGTYSEPKSTPKGACATSVKVAIDTGYRHIDGAYIYQNEHEVGEAIREKIAEGKVRREDIFYCGKLWATNHVPEMVRPTLERTLRVLQLDYVDLYIIEVPMAFKPGDEIYRRDENGKWLYHKSNLCATWEAMEACKDAGLVKSLGVSNFNRRQLELILNKPGLKHKPVSNQVECHPYFTQPKLLKFCQQHDIVITAYSPLGTSRNPIWVNVSSPPLLKDALLNSLGKRYNKTAAQIVLRFNIQRGVVVIPKSFNLERIKENFQIFDFSLTEEEMKDIEALNKNVRFVELLMWRDHPEYPFHDEY
Km ([11]; 10 mM KPi): 2.4 ± 0.7 (WT/P133R 0.42) μM
Km ([11]; 100 mM KPi, apparent value): 1.0 ± 0.4 (WT/P133R 0.5) μM
